These results are taken from ChEMBL document CHEMBL1131183, “New 1alpha,25-dihydroxy-19-norvitamin D3 compounds of high biological activity: synthesis and biological evaluation of 2-hydroxymethyl, 2-methyl, and 2-methylene analogues” (1998).

The target in assay [1] is T1, Vitamin D3 receptor (Sus scrofa) (UniProt A3RGC1).
T1 sequence (whole entry): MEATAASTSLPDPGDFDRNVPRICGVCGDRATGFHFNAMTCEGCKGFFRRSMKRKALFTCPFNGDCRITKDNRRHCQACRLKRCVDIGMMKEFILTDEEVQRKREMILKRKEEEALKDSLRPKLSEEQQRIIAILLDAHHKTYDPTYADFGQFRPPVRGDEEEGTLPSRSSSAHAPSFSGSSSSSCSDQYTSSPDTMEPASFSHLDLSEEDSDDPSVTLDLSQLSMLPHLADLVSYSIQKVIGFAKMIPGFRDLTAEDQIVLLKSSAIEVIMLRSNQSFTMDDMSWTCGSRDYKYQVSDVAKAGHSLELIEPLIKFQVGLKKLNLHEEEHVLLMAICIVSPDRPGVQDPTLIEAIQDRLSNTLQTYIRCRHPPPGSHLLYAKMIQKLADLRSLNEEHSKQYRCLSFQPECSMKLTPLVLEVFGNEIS
The experiment in a line: Inhibition of 1-alpha,25-(OH)2D3 binding to porcine intestinal vitamin D receptor. The gist of the method: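 Porcine intestinal nuclear extract, 0.1 mg protein (200 fmol binding activity) per tube, incubated with 10 000 cpm 1α,25-(OH)2[26,27-3H]D3 plus graded unlabelled standard or analogue in ethanol, 4 h room temperature with shaking. Bound label captured on hydroxyapatite, washed with TE/5% Triton, counted by scintillation. ED50 = concentration displacing 50% of label, from dose-response curves; triplicate on two occasions.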

The species entered for assay [2] is Rattus norvegicus. The experiment in a line: Support of intestinal calcium transport measured in vitamin D-deficient rats on a low-calcium diet(260). In kind it is functional. The gist of the method:
(§1)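 Vitamin D-deficient weanling male rats, 0.47% Ca diet 1 week then 0.02% Ca diet 3 weeks, given 130 or 260 pmol ip daily for 7 days in 0.1 mL propylene glycol/ethanol 95:5; vehicle controls. Killed 24 h after last dose; everted sac of proximal 10 cm intestine, Ca by atomic absorption, expressed as serosal/mucosal ratio. ≥6 rats/group, mean ± SEM, t-test.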

The species named for assay [3] is Rattus norvegicus. Nature of the assay: Bone calcium mobilization measured in vitamin D-deficient rats on a low-calcium diet(260). The assay is classed as functional, organism-based. The gist of the method:
(§2)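 Weanling male rats kept on 0.47% Ca diet 1 week, then 0.02% Ca diet 3 weeks; dosed ip daily for 7 days (130 or 260 pmol) in 0.1 mL propylene glycol/ethanol 95:5 during last week; vehicle controls. Serum Ca measured 24 h after last dose by atomic absorption with 0.1% LaCl3; rise in serum Ca taken as bone mobilization. ≥6 rats/group, mean ± SEM, Student's t-test.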

For assay [4], the species on record is Rattus norvegicus. The experiment in a line: Support of intestinal calcium transport measured in vitamin D-deficient rats on a low-calcium diet(130). In kind it is functional. The procedure, abridged: as §1
In assay [5] the test system is HL-60. The experiment in a line: Induced differentiation of human promyelocyte HL-60 cells into monocytes. In kind it is functional. The note with it: read-out: ED50 (the source's name).
The species named for assay [6] is Rattus norvegicus. The experiment in a line: Bone calcium mobilization measured in vitamin D-deficient rats on a low-calcium diet(130). In kind it is functional, organism-based. The gist of the method:
as §2

The target of assay [7] is T1, Vitamin D3 receptor (Sus scrofa).

pEC50: −log10 of the molar value. Several values for one entry are separate records, joined by “and”; a condition that tells them apart may be missing. Equal values may be shown once.

In turn, `C=C1/C(=C\C=C2/CCC[C@]3(C)[C@@H]([C@H](C)CCCC(C)(C)O)CC[C@@H]23)C[C@@H](O)C[C@@H]1O` [CALCITRIOL] displayed an ED50 in assay [1] of 0.09 nM. Further, the “Ca2+ transport S/M” value in assay [2] was 6.2 and 5.6 and 4.6 and 6.6. Also, the Serum Ca2+ in assay [3] was 6.6 [middle of 4 runs].

For the compound `C[C@@H](CCCC(C)(C)O)[C@H]1CC[C@H]2/C(=C/C=C3C[C@@H](O)C(CO)[C@H](O)C3)CCC[C@]12C` (stereo partly specified) [listing 1 of 3 here], the figures for the “Ca2+ transport S/M” value in assay [2] and in assay [4] were 5.8 and 5, respectively. The pEC50 in assay [5] is 8.70.

`CC1[C@H](O)CC(=C/C=C2\CCC[C@]3(C)[C@@H]([C@H](C)CCCC(C)(C)O)CC[C@@H]23)C[C@H]1O` (stereo partly specified) [listing 1 of 3 here]: the Serum Ca2+ in assay [3] was 3.8 and 5.8; in assay [6], 4.1 and 4.8.

For `C[C@@H](CCCC(C)(C)O)[C@H]1CC[C@H]2/C(=C/C=C3C[C@@H](O)C(CO)[C@H](O)C3)CCC[C@]12C` (stereo partly specified) [listing 2 of 3 here], the Serum Ca2+ was 3.5 and 3.9 in assay [3]; 3.6 and 4 in assay [6].

`C=C1[C@H](O)CC(=C/C=C2\CCC[C@]3(C)[C@@H]([C@H](C)CCCC(C)(C)O)CC[C@@H]23)C[C@H]1O` came in with an ED50 in assay [7] of 0.12 nM. In addition, the results for the “Ca2+ transport S/M” value in assay [2] and in assay [4] were 4.9 and 5.3, respectively. The results for the Serum Ca2+ in assay [3] and in assay [6] were 9.6 and 9.9, respectively. Besides, in assay [5] (Homo sapiens, HL-60), the pEC50 is 8.38.

Turning to `CC1[C@H](O)CC(=C/C=C2\CCC[C@]3(C)[C@@H]([C@H](C)CCCC(C)(C)O)CC[C@@H]23)C[C@H]1O` (stereo partly specified) [listing 2 of 3 here], the “Ca2+ transport S/M” value turned out to be 3 in assay [2] and 4.4 in assay [4]. Moreover, in assay [5], the pEC50 was 8.10.

Consider `C=C1[C@H](O)CC(=C/C=C2\CCC[C@]3(C)[C@@H]([C@@H](C)CCCC(C)(C)O)CC[C@@H]23)C[C@H]1O` [DP001], for which the ED50 in assay [7] was determined as 0.1 nM. Besides, the “Ca2+ transport S/M” value is listed as 4.6 in assay [2] and 5.8 in assay [4]. The Serum Ca2+ is 14.4 in assay [3] and 13.8 in assay [6]. Besides, the pEC50 in assay [5] (Homo sapiens, HL-60) was 9.82.

Regarding `C[C@@H](CCCC(C)(C)O)[C@H]1CC[C@H]2/C(=C/C=C3C[C@@H](O)C(CO)[C@H](O)C3)CCC[C@]12C` (stereo partly specified) [listing 3 of 3 here], the “Ca2+ transport S/M” value in assay [2] and in assay [4] was 3.5 each time. Moreover, the pEC50 in assay [5] is 8.35.

Consider `CC1[C@H](O)CC(=C/C=C2\CCC[C@]3(C)[C@@H]([C@@H](C)CCCC(C)(C)O)CC[C@@H]23)C[C@H]1O` (stereo partly specified) [listing 1 of 3 here], for which the ED50 in assay [7] was 0.4 nM and 0.5 nM. Besides, the Serum Ca2+ is 10.3 and 4.4 in assay [3]; 8.3 and 4.4 in assay [6].

Consider `CC1[C@H](O)CC(=C/C=C2\CCC[C@]3(C)[C@@H]([C@@H](C)CCCC(C)(C)O)CC[C@@H]23)C[C@H]1O` (stereo partly specified) [listing 2 of 3 here], for which the “Ca2+ transport S/M” value in assay [2] came out at 8.4; in assay [4], 12.9. Moreover, the pEC50 in assay [5] was 10.15.

Turning to `CC1[C@H](O)CC(=C/C=C2\CCC[C@]3(C)[C@@H]([C@H](C)CCCC(C)(C)O)CC[C@@H]23)C[C@H]1O` (stereo partly specified) [listing 3 of 3 here], the figures for the “Ca2+ transport S/M” value in assay [2] and in assay [4] were 5.3 and 4.3, respectively. For the same compound, the pEC50 in assay [5] is 10.10.

`CC1[C@H](O)CC(=C/C=C2\CCC[C@]3(C)[C@@H]([C@@H](C)CCCC(C)(C)O)CC[C@@H]23)C[C@H]1O` (stereo partly specified) [listing 3 of 3 here]: the “Ca2+ transport S/M” value in assay [2] is 3.8; in assay [4], 2.9. For the same compound, in assay [5], the pEC50 was 9.15.

Take `C[C@H](CCCC(C)(C)O)[C@H]1CC[C@H]2/C(=C/C=C3C[C@@H](O)C(CO)[C@H](O)C3)CCC[C@]12C` (stereo partly specified): the pEC50 in assay [5] (Homo sapiens, HL-60) is 7.70.
